Usually IC50 stands for the concentration at which inhibition is half-maximal. A lower IC50 goes with higher potency. In general, inhibition refers to the percentage by which the read-out fell short of the control. A low value points to little suppression.

Each structure is given as a SMILES string. Activity calls are given as the source filed them. The rule behind the calls is not given here.

The values that follow come from ChEMBL document CHEMBL1138620, “Synthesis and antiproliferative evaluation of pyrazolo[1,5-a]-1,3,5-triazine myoseverin derivatives” (Bioorg Med Chem, 2009).

Assay [1] has as its system SW480. As to the kind of experiment: Cell cycle arrest in human SW480 cells assessed as accumulation at S phase at 30 uM after 24 hrs by flow cytometry. The assay is classed as functional. In outline: (§1)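 Colorectal lines were cultured in D-MEM with 10% FCS and treated at 30 µM for 24 h. Cells (10^6/mL) were resuspended in propidium iodide solution, held at 4 °C overnight and analysed by flow cytometry for DNA content. Values are means of three experiments ± SD.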
(Flow cytometry measures light scatter and fluorescence of single cells or particles in a stream.)

In assay [2] the test system is SW48. As to the kind of experiment: Cytotoxicity against human SW48 cells after 72 hrs by MTT assay. Type of assay: functional, cell-based. The conditions noted are these: SW48, 72 h. In outline: (§2)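 Cells (5 × 10^3/well) were seeded and incubated 24 h before drug addition, then exposed for 72 h. MTT was added (5 mg/mL stock) and growth was taken as absorbance relative to untreated wells. IC50 is the dose giving 50% growth inhibition. Three experiments were run, each in triplicate. Media: D-MEM with 10% FCS for MCF-7, HCT116, SW48 and SW480; RPMI1640 with 10% FCS for Mes-sa and CEM.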
(Formazan colour is commonly taken as a measure of viable cells.)

The subject of assay [3] is SW480. Description: Cell cycle arrest in human SW480 cells assessed as accumulation at G2/M phase at 30 uM after 24 hrs by flow cytometry. The assay is classed as functional. In outline:
as §1

Assay [4] relates to HCT-116. As to the kind of experiment: Cell cycle arrest in human HCT116 cells assessed as accumulation at G1 phase at 30 uM after 24 hrs by flow cytometry. The assay is classed as functional. A digest of the protocol:
as §1

Assay [5] deals with HeLa. As to the kind of experiment: Antimitotic activity in human HeLa cells expressing GFP-tubulin assessed as induction of mitotic deffects at 50 uM by flow cytometry. The assay is classed as functional, cell-based.
A short description of assay [6]: Cytotoxicity against human MES-SA cells after 72 hrs by MTT assay. The assay is classed as functional, cell-based. A digest of the protocol: as §2
The next assay relates to MCF7. Description: Cytotoxicity against human MCF7 cells after 72 hrs by MTT assay. Type of assay: functional, cell-based. Conditions: MCF7, 72 h. In outline:
as §2

Assay [7] deals with SW480. Description: Cytotoxicity against human SW480 cells after 72 hrs by MTT assay. The conditions noted are these: SW480, 72 h. Type of assay: functional, cell-based. A digest of the protocol: as §2
Assay [8] has as its system HCT-116. Description: Cytotoxicity against human HCT116 cells after 72 hrs by MTT assay. The assay is classed as functional, cell-based. Conditions: HCT-116, 72 h. In outline: as §2
The test system of assay [9] is HCT-116. Description: Cell cycle arrest in human HCT116 cells assessed as accumulation at G2/M phase at 30 uM after 24 hrs by flow cytometry. The assay is classed as functional. A digest of the protocol: as §1
The test system of assay [10] is SW480. Description: Cell cycle arrest in human SW480 cells assessed as accumulation at G1 phase at 30 uM after 24 hrs by flow cytometry. Type of assay: functional. A digest of the protocol:
as §1

For assay [11], the system named is SW48. Description: Cell cycle arrest in human SW48 cells assessed as accumulation at S phase at 30 uM after 24 hrs by flow cytometry. Type of assay: functional. In outline: as §1
In a further assay the test system is CCRF-CEM. As to the kind of experiment: Cytotoxicity against human CEM cells after 72 hrs by MTT assay. Type of assay: functional, cell-based. In outline:
as §2

Assay [12] concerns SW48. Description: Cell cycle arrest in human SW48 cells assessed as accumulation at G2/M phase at 30 uM after 24 hrs by flow cytometry. The assay is classed as functional. In outline: as §1
In assay [13] the test system is SW48. Description: Cell cycle arrest in human SW48 cells assessed as accumulation at G1 phase at 30 uM after 24 hrs by flow cytometry. Type of assay: functional. In outline: as §1
The species entered for the next assay is Bos taurus. Description: Inhibition of tubulin polymerization in bovine brain relative to baseline. Conditions: concentration not given here. A digest of the protocol:
(§3)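 Purified bovine brain tubulin (29 µM) was added to PEM buffer (100 mM PIPES, 1 mM MgCl2, 1 mM EGTA) with increasing inhibitor concentrations, up to 100 µM, in DMSO at equal DMSO levels. Polymerization was followed by absorbance at 340 nm for at least 1 h at 37 °C, and IC50 was taken from concentration–response plots.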

Assay [14] deals with HCT-116. Description: Cell cycle arrest in human HCT116 cells assessed as accumulation at S phase at 30 uM after 24 hrs by flow cytometry. The assay is classed as functional. In outline: as §1
For assay [15], the system named is HeLa. As to the kind of experiment: Antimitotic activity in human HeLa cells expressing GFP-tubulin assessed as induction of mitotic deffects by flow cytometry. Type of assay: functional, cell-based.
Assay [16] can be described thus: Inhibition of tubulin polymerization in bovine brain. Also noted: species or system Bos taurus. In outline: as §3
The subject of assay [17] is HeLa. As to the kind of experiment: Antimitotic activity in human HeLa cells expressing GFP-tubulin assessed as increase in aberration of mitotic spindle after 24 hrs by fluorescence microscopy. Type of assay: functional, cell-based. Conditions: in the assay text read “6 hrs” for “24 hrs”. In outline: (§4)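 HeLa cells were grown in DMEM with 10% FBS at 37 °C in 5% CO2 and left to adhere for at least 36 h on poly-D-lysine-coated coverslips. Drugs were diluted in medium from 50 mM DMSO stocks. Cells were fixed with 1% paraformaldehyde then cold methanol and stained with anti-β-tubulin plus a FITC secondary, with propidium iodide counterstain. Aberrant spindles were scored as a percentage of total spindles counted.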

For assay [18], the system named is HeLa. Description: Antimitotic activity in human HeLa cells expressing GFP-tubulin assessed as aberration of mitotic spindle at 12 uM after 24 hrs by fluorescence microscopy. Type of assay: functional. The conditions noted are these: in the assay text read “6 hrs” for “24 hrs”. In outline:
as §4

Assay [19] has as its system HeLa. As to the kind of experiment: Antimitotic activity in human HeLa cells expressing GFP-tubulin assessed as block of G2/M phase after 24 hrs by flow cytometry. The assay is classed as functional, cell-based. A digest of the protocol: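 HeLa cells were exposed to increasing inhibitor concentrations for 24 h. The percentage of G2/M cells was determined by flow cytometry, with nocodazole as the reference mitotic inhibitor.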

Assay [20] has as its system HeLa. As to the kind of experiment: Antimitotic activity in human HeLa cells expressing GFP-tubulin assessed as collapse of spindle microtubule at 12 uM.

In the case of `COc1ccc(CNc2nc(NCc3ccc(OC)cc3)n3ncc(Br)c3n2)cc1`, the Activity in the assay with SW480 [1] is 9%; in the assay with SW480 [3] it was 28%; in the assay with HCT-116 [4] it was 44%; with HCT-116 [9] it was 55.5%; with SW480 [10], 62%; with SW48 [11] it was 0.5%. The Activity with SW48 [12] was found to be 42.5%; in the assay with SW48 [13], 50%; in the assay on HCT-116 [14] it was 0.5%. Moreover, the IC50 is 7.5 µM with SW48 [2]; 43 µM in assay [6]; 35.5 µM in the assay on MCF7; 26.5 µM in the assay with SW480 [7]; 25 µM with HCT-116 [8]; 38.5 µM with CCRF-CEM. The result in the assay with HeLa [5] was inactive. In the assay listed under Bos taurus, this molecule yielded an inhibition of 50%.
As to `COc1ccc(CNc2nc(NCc3ccc(OC)cc3)n3ncc(C(C)C)c3n2)cc1`, the Activity in the assay with SW480 [1] is 5.9%; in the assay with SW480 [3], 91.2%; in the assay with HCT-116 [4], 8%; with HCT-116 [9] it was 89.3%; in the assay with HeLa [17], “Dose-dependent effect”; in the assay with SW480 [10] it was 3%. The Activity turned out to be 1.3% in the assay on SW48 [11]; 100% in the assay on HeLa [18]; 75.4% in the assay with SW48 [12]; 22.4% in the assay with SW48 [13]; 2.8% in the assay on HCT-116 [14]. For the same molecule, the result in the assay with HeLa [15] and in the assay on HeLa [19] was Active. For the same molecule, the IC50 is 2.6 µM with SW48 [2]; 3.6 µM in [16]; 23 µM in assay [6]; 51.5 µM with MCF7; 5.5 µM with SW480 [7]; 4.6 µM in the assay on HCT-116 [8]. In the assay with CCRF-CEM, the IC50 stood at 5.4 µM.
In the case of `COc1ccc(CNc2nc(NCc3ccc(OC)cc3)c3ncn(C(C)C)c3n2)cc1` [MYOSEVERIN], the Activity is 3% with SW480 [1]; 84.5% in the assay with SW480 [3]; 1.8% with HCT-116 [4]; 88% in the assay on HCT-116 [9]; “Dose-dependent effect” with HeLa [17]; 12.5% in the assay with SW480 [10]. For the same molecule, the Activity in the assay with SW48 [11] stood at 1%; with HeLa [18], 100%; in the assay with SW48 [12], 98%; in the assay with SW48 [13], 1%; in the assay on HCT-116 [14], 9.5%. In addition, the outcome in the assay with HeLa [15], in the assay with HeLa [19] and in the assay on HeLa [20] was Active. Also, the half-maximal inhibitory concentration (IC50) was determined as 2.7 µM in the assay with SW48 [2]; 3.6 µM in [16]; 8.5 µM in assay [6]; 11.5 µM in the assay with MCF7; 4.8 µM in the assay with SW480 [7]; 3.3 µM in the assay on HCT-116 [8]. Further, the IC50 in the assay with CCRF-CEM is 5.7 µM.
For the molecule `COc1ccc(CNc2nc(NCc3ccc(OC)cc3)n3nccc3n2)cc1`, the Activity in the assay with SW480 [1] is 15%; in the assay with SW480 [3] it was 42%; in the assay with HCT-116 [4], 19%; in the assay with HCT-116 [9], 51%; in the assay with HeLa [17] it was “Dose-dependent effect”; in the assay with SW480 [10], 43%. Further, the Activity in the assay on SW48 [11] is 21%; in the assay with HeLa [18], 100%; with SW48 [12], 62%; in the assay with SW48 [13], 16%; in the assay on HCT-116 [14] it was 29%. Moreover, the result with HeLa [15] and in the assay on HeLa [19] was Active. Further, the IC50 is 5.2 µM in the assay with SW48 [2]; 3.4 µM in assay [16]; 45 µM in [6]; 34 µM in the assay with MCF7; 8.1 µM in the assay with SW480 [7]; 6.2 µM in the assay with HCT-116 [8]. This molecule also displayed an IC50 in the assay with CCRF-CEM of 13 µM.
